Measurements from ChEMBL document CHEMBL3804828, “2,4,6-Triaminopyrimidine as a Novel Hinge Binder in a Series of PI3Kδ Selective Inhibitors” (J Med Chem, 2016).

Columns and labels:
[1] = target: PI3-kinase p110-delta/p85-alpha (Homo sapiens, UniProt O00329); experiment: Inhibition human full length PI3Kdelta catalytic subunit/p85alpha assessed as formation of PIP3 after 30 mins by europium labeled GRP-based TR-FRET assay; format: protein-complex assay
Rattus norvegicus [2] = species: Rattus norvegicus; experiment: (§1) Inhibition of PI3Kdelta in rat B-cells assessed as reduction in anti IgD-mediated cell activation after 18 to 24 hrs by flow cytometric analysis
How it was run: (§2)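 Rat whole blood, ex vivo; B-cell activation stimulated by anti-IgD (BCR); EC50 and EC90 derived from inhibition of activation.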

[3] = as §1; how it was run: as §2
[4] = Plasma clearance in beagle dog at 1 mg/kg, iv administered via infusion over 30 mins measured after 24 hrs by LC/MS/MS analysis; format: ADME, organism-based, Canis lupus familiaris
How it was run: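 Dogs, n=3 per route; iv dose 1 mg/kg in 5% ethanol/55% PEG 400/40% citrate buffer pH 2; oral dose 5 mg/kg in 15% Captisol (w/v) in water; plasma pharmacokinetics.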

[5] = Ratio of drug level in blood to plasma in Lewis rat; format: ADME, cell-free; conditions: blood and plasma
Rattus norvegicus [6] = experiment: Antiarthritis activity in collagen-induced Lewis rat arthritis model assessed as reduction of bone resorption administered bid through oral gavage for 7 days measured every day started on day 9 and continuing through day 16 of compound dosing; format: functional
How it was run: (§3)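 Female Lewis rats with established collagen-induced arthritis dosed orally by gavage twice daily for 7 days (study days 10–16) with vehicle, 0.34, 1.07, 4.6 or 10 mg/kg, or dexamethasone 0.03 mg/kg; right and left ankle diameters by caliper daily, days 9–16; ankle and knee sections graded 0–5 per histopathology parameter; p < 0.05 versus arthritis + vehicle.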

Rattus norvegicus [7] = experiment: Antiarthritis activity in collagen-induced Lewis rat arthritis model assessed as reduction of bone resorption at 1.07 mg/kg administered bid through oral gavage for 7 days measured every day started on day 9 and continuing through day 16 of compound dosing relative to vehicle-treated control; format: functional; design: scale not given: the % may be the effect or the level left; how it was run: as §3
[8] = target: T1, Phosphatidylinositol 4,5-bisphosphate 3-kinase catalytic subunit delta isoform (Homo sapiens, UniProt O00329); experiment: Inhibition of PI3Kdelta in human whole blood assessed as basophil degranulation by measuring CD63 surface expression on CCR3 positive cells after 60 mins by flow cytometric analysis; format: tissue-based
T1 sequence (O00329 whole entry): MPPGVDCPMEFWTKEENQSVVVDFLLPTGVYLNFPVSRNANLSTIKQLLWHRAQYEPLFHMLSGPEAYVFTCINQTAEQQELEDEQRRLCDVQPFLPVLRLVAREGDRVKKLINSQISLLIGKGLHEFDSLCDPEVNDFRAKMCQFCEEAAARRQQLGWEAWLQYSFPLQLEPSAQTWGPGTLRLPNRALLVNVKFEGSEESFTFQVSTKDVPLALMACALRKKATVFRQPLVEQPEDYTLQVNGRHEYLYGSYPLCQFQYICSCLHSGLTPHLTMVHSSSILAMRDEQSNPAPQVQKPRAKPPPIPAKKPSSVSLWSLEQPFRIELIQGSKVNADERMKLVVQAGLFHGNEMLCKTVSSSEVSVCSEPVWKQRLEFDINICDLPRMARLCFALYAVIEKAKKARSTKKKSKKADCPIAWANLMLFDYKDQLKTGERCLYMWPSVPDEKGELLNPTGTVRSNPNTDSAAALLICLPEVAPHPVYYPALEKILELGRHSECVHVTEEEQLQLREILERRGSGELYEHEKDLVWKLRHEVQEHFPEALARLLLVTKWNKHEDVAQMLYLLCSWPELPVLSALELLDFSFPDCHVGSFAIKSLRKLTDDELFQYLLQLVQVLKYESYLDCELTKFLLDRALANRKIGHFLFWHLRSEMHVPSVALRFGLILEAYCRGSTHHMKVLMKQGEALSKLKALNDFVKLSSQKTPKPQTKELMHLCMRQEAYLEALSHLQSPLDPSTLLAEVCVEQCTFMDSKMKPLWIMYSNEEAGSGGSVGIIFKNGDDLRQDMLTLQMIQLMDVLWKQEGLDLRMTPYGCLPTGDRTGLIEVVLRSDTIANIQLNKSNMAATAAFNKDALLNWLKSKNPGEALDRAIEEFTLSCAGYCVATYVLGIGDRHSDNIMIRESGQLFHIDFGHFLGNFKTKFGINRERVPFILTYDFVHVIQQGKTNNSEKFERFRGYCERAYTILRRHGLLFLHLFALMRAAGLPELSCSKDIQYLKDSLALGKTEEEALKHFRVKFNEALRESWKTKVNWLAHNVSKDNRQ

Rattus norvegicus [9] = experiment: Antiarthritis activity in collagen-induced Lewis rat arthritis model assessed as reduction in ankle inflammation administered bid through oral gavage for 7 days measured every day started on day 9 and continuing through day 16 of compound dosing; format: functional; how it was run: as §3
Rattus norvegicus [10] = experiment: Antiarthritis activity in collagen-induced Lewis rat arthritis model assessed as reduction in ankle swelling administered bid through oral gavage for 7 days measured every day started on day 9 and continuing through day 16 of compound dosing; format: functional, organism-based; how it was run: as §3

Chain of PI3-kinase p110-delta/p85-alpha (P27986 whole entry, one chain of several): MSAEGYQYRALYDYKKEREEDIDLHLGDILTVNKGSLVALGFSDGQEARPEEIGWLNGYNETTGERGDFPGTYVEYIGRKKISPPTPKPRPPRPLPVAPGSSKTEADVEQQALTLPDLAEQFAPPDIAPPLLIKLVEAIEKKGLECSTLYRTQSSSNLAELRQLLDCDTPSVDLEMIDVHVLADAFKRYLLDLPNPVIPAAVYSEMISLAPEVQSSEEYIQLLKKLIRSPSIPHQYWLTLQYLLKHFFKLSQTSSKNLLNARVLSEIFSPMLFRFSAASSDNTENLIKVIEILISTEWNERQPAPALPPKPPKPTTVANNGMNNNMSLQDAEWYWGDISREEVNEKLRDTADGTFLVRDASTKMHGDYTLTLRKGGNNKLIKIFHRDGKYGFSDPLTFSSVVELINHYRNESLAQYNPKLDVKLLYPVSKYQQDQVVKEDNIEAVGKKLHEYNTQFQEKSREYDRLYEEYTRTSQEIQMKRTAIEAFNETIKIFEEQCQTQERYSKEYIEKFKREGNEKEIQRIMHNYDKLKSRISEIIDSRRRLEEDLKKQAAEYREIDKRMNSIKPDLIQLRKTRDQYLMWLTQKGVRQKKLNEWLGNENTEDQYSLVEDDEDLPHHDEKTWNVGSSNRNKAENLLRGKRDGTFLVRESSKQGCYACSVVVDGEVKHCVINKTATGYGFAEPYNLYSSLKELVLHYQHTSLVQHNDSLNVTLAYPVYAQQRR

C[C@H](Nc1nc(N)nc(N)c1C#N)c1nc2cccc(F)c2c(=O)n1-c1cc(F)cc(F)c1
IC50 [1]: 2.2 nM | EC90 (Rattus norvegicus [2]): 100 nM | EC50 [3]: 11 nM | clearance [4]: 9.67 mL/min/kg | blood plasma ratio [5]: 1.4 | ED50 (Rattus norvegicus [6]): 1.5 mg/kg | Activity (Rattus norvegicus [7]): 63% | EC50 [8]: 1 nM | ED50 (Rattus norvegicus [9]): 1.5 mg/kg | Activity (Rattus norvegicus [10]): Dose-dependent effect
